Calls of active or inactive are those of the source. The rule behind the calls is not given here.
Tests used:
Plasmodium falciparum = experiment: Antimalarial activity against Plasmodium falciparum; type: functional, organism-based
[1] = test system: Mycobacterium tuberculosis; experiment: Antitubercular activity against Mycobacterium tuberculosis H37Rv at 6.25 ug/mL; type: functional, organism-based
DU-145 = experiment: Cytotoxicity against human DU145 cells; type: functional, cell-based
Outline: (§1)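 Tested in the NCI in vitro antitumor screen of 60 human tumour cell lines, after a prior NCI three-cell-line, one-dose primary anticancer assay.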

M14 = experiment: Cytotoxicity against human M14 cells; type: functional, cell-based; outline: as §1
PC-3 = experiment: Cytotoxicity against human PC3 cells; type: functional, cell-based; outline: as §1
NCI-H460 = experiment: Cytotoxicity against human NCI-H460 cells; type: functional, cell-based; outline: as §1
CCRF-CEM = experiment: Cytotoxicity against human CCRF-CEM cells; type: functional, cell-based; outline: as §1
A549 = experiment: Cytotoxicity against human A549 cells; type: functional, cell-based; outline: as §1
NCI/ADR-RES = experiment: Cytotoxicity against human NCI/ADR-RES cells; type: functional, cell-based; outline: as §1
HCT-116 = experiment: Cytotoxicity against human HCT116 cells; type: functional, cell-based; outline: as §1
UO-31 = experiment: Cytotoxicity against human UO31 cells; type: functional, cell-based; outline: as §1
SF-295 = experiment: Cytotoxicity against human SF295 cells; type: functional, cell-based; outline: as §1
SF-539 = experiment: Cytotoxicity against human SF539 cells; type: functional, cell-based; outline: as §1
[2] = Cytotoxicity against human […] cells; type: functional, cell-based; outline: as §1
SR = experiment: Cytotoxicity against human SR cells; type: functional, cell-based; outline: as §1
U-251 = experiment: Cytotoxicity against human U251 cells; type: functional, cell-based; outline: as §1
ACHN = experiment: Cytotoxicity against human ACHN cells; type: functional, cell-based; outline: as §1
LOX IMVI = experiment: Cytotoxicity against human LOXIMVI cells; type: functional, cell-based; outline: as §1
MCF7 = experiment: Cytotoxicity against human MCF7 cells; type: functional, cell-based; outline: as §1
SK-OV-3 = experiment: Cytotoxicity against human SKOV3 cells; type: functional, cell-based; outline: as §1
IGROV-1 = experiment: Cytotoxicity against human IGROV1 cells; type: functional, cell-based; outline: as §1
HT-29 = experiment: Cytotoxicity against human HT-29 cells; type: functional, cell-based; outline: as §1
T47D = experiment: Cytotoxicity against human T47D cells; type: functional, cell-based; outline: as §1
COLO 205 = experiment: Cytotoxicity against human COLO205 cells; type: functional, cell-based; outline: as §1
SK-MEL-2 = experiment: Cytotoxicity against human SK-MEL-2 cells; type: functional, cell-based; outline: as §1
786-0 = experiment: Cytotoxicity against human 786-0 cells; type: functional, cell-based; outline: as §1
OVCAR-3 = experiment: Cytotoxicity against human OVCAR-3 cells; type: functional, cell-based; outline: as §1
HOP-62 = experiment: Cytotoxicity against human HOP62 cells; type: functional, cell-based; outline: as §1

SMILES | Activity [1] | IC50 (DU-145) | IC50 (M14) | IC50 (PC-3) | IC50 (NCI-H460) | IC50 (CCRF-CEM) | IC50 (A549) | IC50 (NCI/ADR-RES) | IC50 (HCT-116) | IC50 (UO-31) | IC50 (SF-295) | IC50 (SF-539) | IC50 [2] | IC50 (SR) | IC50 (U-251) | IC50 (ACHN) | IC50 (LOX IMVI) | IC50 (MCF7) | IC50 (SK-OV-3) | IC50 (IGROV-1) | also measured
CC/C=C/[C@H](CC)C/C(=C/[C@@]1(CC)C[C@H](CC)[C@H](CC(=O)OC)OO1)CC | inactive |  |  |  |  |  |  |  |  |  |  |  |  |  |  |  |  |  |  |  | IC50 (Plasmodium falciparum): ≥ 50 µg/mL
CC/C=C/[C@H](CC)C/C=C/[C@@]1(CC)C[C@H](CC)[C@H](CC(=O)OC)OO1 | inactive |  |  |  |  |  |  |  |  |  |  |  |  |  |  |  |  |  |  |  | 
CC/C=C/[C@H](CC)C/C=C/[C@@]1(CC)C[C@H](CC)[C@H](CC(=O)O)OO1 [PLAKORTIDE M] |  | 1.9 µM | 6.8 µM | 1.6 µM | 1.8 µM | 0.2 µM | 1.8 µM | 1.8 µM | 2 µM | 1.4 µM | 1.8 µM | 1.8 µM | 1.3 µM | 0.4 µM | 1.7 µM | 1.7 µM | 0.5 µM | 2.9 µM | 1.3 µM | 0.6 µM | IC50 (HT-29): 1.4 µM; IC50 (T47D): 2.2 µM; IC50 (COLO 205): 1.5 µM; IC50 (SK-MEL-2): 11.1 µM; IC50 (786-0): 1.6 µM; IC50 (OVCAR-3): 2 µM; IC50 (HOP-62): 1.6 µM
CC/C=C/[C@H](CC)C/C(=C/[C@@]1(CC)C[C@H](CC)[C@H](CC(=O)O)OO1)CC [PLAKORTIDE N] |  | 0.4 µM | 1.6 µM | 0.3 µM | 0.2 µM | 0.1 µM | 0.1 µM | 0.4 µM | 0.4 µM | 0.01 µM | 0.3 µM | 1.5 µM | < 0.01 µM | 0.1 µM | 0.5 µM | 0.2 µM | 0.03 µM | 1.8 µM | 1.9 µM | 0.06 µM | IC50 (HT-29): 0.5 µM; IC50 (T47D): 1.3 µM; IC50 (COLO 205): 1.3 µM; IC50 (SK-MEL-2): 1.7 µM; IC50 (786-0): 1.3 µM; IC50 (OVCAR-3): 1.1 µM; IC50 (HOP-62): 0.9 µM

— ChEMBL document CHEMBL1159390, “Plakortides M and N, bioactive polyketide endoperoxides from the Caribbean marine sponge Plakortis halichondrioides” (J Nat Prod, 2003)
